By IC50 is commonly meant the concentration that gives 50% inhibition.

Molecules are shown by their SMILES.

The source of these data is ChEMBL document CHEMBL2417390 (J Med Chem, 2013).

Assay [1] concerns the target T1, Cytochrome P450 11B2, mitochondrial (Homo sapiens, UniProt P19099).
T1 sequence (P19099 whole entry): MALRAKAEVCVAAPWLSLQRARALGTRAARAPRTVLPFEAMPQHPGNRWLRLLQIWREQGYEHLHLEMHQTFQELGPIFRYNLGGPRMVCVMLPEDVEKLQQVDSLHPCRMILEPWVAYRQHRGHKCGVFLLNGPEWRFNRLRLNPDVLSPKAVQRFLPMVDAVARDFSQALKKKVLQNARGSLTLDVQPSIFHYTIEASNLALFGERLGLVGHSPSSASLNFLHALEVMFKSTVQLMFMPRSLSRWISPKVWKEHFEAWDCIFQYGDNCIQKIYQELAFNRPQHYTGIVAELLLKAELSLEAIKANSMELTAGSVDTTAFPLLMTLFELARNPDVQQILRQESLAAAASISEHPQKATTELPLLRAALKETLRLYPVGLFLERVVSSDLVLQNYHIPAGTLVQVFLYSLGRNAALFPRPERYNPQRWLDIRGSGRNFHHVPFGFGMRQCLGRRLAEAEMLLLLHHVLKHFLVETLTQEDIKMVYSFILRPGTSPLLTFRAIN
The experiment in a line: Inhibition of human CYP11B2 expressed in hamster V79MZh cells using [1,2-3H]-11-deoxycorticosterone as substrate. It is filed as cell-based.

In assay [2] the target is T2, Cytochrome P450 11B1, mitochondrial (Homo sapiens, UniProt P15538).
T2 sequence (P15538 whole entry): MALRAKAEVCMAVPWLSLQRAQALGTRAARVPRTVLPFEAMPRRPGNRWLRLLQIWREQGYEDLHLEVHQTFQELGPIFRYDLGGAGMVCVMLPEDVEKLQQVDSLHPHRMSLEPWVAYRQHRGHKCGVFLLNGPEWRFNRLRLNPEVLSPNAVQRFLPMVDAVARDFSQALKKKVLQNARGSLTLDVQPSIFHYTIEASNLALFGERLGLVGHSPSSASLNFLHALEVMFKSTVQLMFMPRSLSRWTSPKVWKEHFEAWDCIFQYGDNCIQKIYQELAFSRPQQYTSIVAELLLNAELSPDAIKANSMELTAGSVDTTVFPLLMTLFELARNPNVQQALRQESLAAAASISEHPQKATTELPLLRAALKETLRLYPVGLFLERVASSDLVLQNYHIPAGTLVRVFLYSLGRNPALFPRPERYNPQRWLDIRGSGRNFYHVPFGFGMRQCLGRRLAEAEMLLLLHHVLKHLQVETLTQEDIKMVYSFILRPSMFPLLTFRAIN
The experiment in a line: Inhibition of human CYP11B1 expressed in hamster V79MZh cells using [1,2-3H]-11-deoxycorticosterone as substrate. Format: cell-based.

The target in the next assay is T3, Aromatase (Homo sapiens, UniProt P11511).
T3 sequence (P11511 whole entry): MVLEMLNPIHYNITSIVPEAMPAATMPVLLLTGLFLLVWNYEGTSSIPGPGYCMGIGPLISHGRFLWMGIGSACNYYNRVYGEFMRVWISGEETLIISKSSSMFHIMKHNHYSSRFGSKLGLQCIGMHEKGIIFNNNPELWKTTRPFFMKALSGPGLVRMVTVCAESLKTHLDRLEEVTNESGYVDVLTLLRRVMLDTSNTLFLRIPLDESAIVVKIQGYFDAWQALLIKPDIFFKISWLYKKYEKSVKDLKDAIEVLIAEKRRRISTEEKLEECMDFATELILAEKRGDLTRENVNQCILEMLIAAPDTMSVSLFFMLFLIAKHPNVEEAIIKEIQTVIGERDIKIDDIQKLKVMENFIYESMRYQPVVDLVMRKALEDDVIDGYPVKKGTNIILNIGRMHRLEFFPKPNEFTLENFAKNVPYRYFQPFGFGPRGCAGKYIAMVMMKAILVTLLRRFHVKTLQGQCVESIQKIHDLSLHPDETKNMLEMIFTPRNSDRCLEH
The experiment in a line: Inhibition of CYP19 in human placental microsomes using [1beta-3H]androstenedione as substrate by 3H2O-method. Details: species or system Placenta. The method in brief:
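Human placental microsomes as the aromatase source. Product formation was read by the 3H2O release method with [1β-3H]androstenedione at 500 nM as substrate.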

The next assay is filed under the species Homo sapiens. The experiment in a line: Selectivity factor, ratio of IC50 for human CYP11B1 to IC50 for human CYP11B2.
Another assay has as its target Cytochrome P450 3A4 (Homo sapiens, UniProt P08684). The experiment in a line: Inhibition of recombinant CYP3A4 (unknown origin) expressed in baculovirus-infected insect microsomes. Format: ADME, Microsome. The method in brief:
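Recombinant CYP3A4 in baculovirus-infected insect microsomes (Supersomes), assayed following the supplier's protocol.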

The target in assay [3] is T4, Steroid 17-alpha-hydroxylase/17,20 lyase (Homo sapiens, UniProt P05093).
T4 sequence (P05093 whole entry): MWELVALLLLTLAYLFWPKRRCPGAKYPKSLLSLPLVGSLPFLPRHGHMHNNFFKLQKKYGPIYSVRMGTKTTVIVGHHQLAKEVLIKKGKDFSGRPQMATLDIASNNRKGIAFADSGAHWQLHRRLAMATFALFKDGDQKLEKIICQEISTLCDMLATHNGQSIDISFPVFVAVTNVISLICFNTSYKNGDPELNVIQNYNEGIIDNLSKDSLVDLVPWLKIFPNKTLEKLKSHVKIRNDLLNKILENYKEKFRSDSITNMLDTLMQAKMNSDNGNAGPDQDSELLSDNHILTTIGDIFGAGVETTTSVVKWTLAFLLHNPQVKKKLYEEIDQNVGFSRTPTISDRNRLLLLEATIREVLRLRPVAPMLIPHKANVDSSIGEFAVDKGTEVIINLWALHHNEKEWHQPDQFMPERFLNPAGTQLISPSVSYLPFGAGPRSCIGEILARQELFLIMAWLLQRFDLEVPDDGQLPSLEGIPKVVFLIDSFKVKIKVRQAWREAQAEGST
The experiment in a line: Inhibition of human CYP17 expressed in Escherichia coli using 1,2[3H]-progesterone as substrate in presence of NADPH. The method, boiled down: (§1)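 Human CYP17 was recombinantly expressed in E. coli. The substrate was progesterone at 25 µM, with NADPH as cofactor.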

The target in assay [4] is T1, Cytochrome P450 11B2, mitochondrial. The experiment in a line: Inhibition of human CYP11B2.
Assay [5] has as its target T4, Steroid 17-alpha-hydroxylase/17,20 lyase. The experiment in a line: Inhibition of human CYP17. The method in brief:
as §1

Assay [6] has the same target. The experiment in a line: Inhibition of human CYP17 expressed in Escherichia coli using 1,2[3H]-progesterone as substrate at 2000 nM in presence of NADPH relative to control. The conditions noted are these: read-out: INH.

Cytochrome P450 3A4, sequence (P08684 whole entry): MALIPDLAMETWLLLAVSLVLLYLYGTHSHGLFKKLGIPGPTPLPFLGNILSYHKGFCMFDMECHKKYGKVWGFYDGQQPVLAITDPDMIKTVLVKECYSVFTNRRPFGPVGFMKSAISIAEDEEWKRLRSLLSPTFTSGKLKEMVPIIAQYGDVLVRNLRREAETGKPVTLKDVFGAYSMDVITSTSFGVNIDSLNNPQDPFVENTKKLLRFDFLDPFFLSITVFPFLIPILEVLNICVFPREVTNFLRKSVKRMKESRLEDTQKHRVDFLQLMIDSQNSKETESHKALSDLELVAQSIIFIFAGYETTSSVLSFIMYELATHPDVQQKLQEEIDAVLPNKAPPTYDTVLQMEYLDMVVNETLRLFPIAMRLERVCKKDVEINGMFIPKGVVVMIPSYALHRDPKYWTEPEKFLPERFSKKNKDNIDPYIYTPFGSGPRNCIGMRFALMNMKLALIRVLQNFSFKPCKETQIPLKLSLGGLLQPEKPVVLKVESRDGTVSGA

Turning to `COc1ccc2ccc(-c3cccnc3)c(Cl)c2c1F`, the IC50 in [1] was 28 nM; in [2], 2930 nM; against Aromatase, more than 2000 nM; on Cytochrome P450 3A4 it was 1010 nM; in [3] it was 147 nM. In addition, the Ratio IC50 in the assay filed under Homo sapiens came out at 104.

Regarding `Oc1ccc2ccc(-c3cccnc3)c(F)c2c1`, the 50% inhibitory concentration (IC50) is 30 nM in assay [1]; 1160 nM in assay [2]; more than 2000 nM against Aromatase; 1260 nM on Cytochrome P450 3A4; 523 nM in assay [3]. The Ratio IC50 in the assay filed under Homo sapiens is 39.

Regarding `COc1ccc2ccc(-c3cccnc3)c(F)c2c1`, the IC50 was 17 nM in [1]; 1610 nM in assay [2]; more than 2000 nM at Aromatase; more than 10000 nM on Cytochrome P450 3A4; 106 nM in [3]. Besides, the Ratio IC50 in the assay listed under Homo sapiens was 95.

Consider `Oc1ccc2ccc(-c3cncc4ccccc34)c(Cl)c2c1`, for which the IC50 in [1] is 66 nM; in assay [2] it was 238 nM; on Aromatase, more than 2000 nM; at Cytochrome P450 3A4, 1740 nM; in [3], 1030 nM. Also, the Ratio IC50 in the assay filed under Homo sapiens amounted to 4.

With `COc1ccc2ccc(-c3cncnc3)c(Cl)c2c1`, the IC50 in [1] is 72 nM; in assay [2], 12300 nM; at Aromatase, more than 2000 nM; on Cytochrome P450 3A4, more than 10000 nM; in assay [3], 632 nM. For the same compound, the Ratio IC50 in the assay filed under Homo sapiens turned out to be 170.

For `Oc1cncc(-c2ccc3ccc(O)cc3c2Cl)c1`, the 50% inhibitory concentration (IC50) in assay [1] was 27 nM; in [2], 2820 nM; against Aromatase, more than 2000 nM; at Cytochrome P450 3A4 it was 5050 nM; in assay [3], 16 nM. The Ratio IC50 in the assay filed under Homo sapiens turned out to be 104.

Take `COc1ccc2ccc(-c3cccnc3)c(Cl)c2c1`: the IC50 was more than 2000 nM at Aromatase and 3560 nM at Cytochrome P450 3A4. Besides, in the assay listed under Homo sapiens, the Ratio IC50 was 94.

Regarding `COc1ccc2ccc(-c3cccnc3)cc2c1`, the IC50 was more than 2000 nM against Aromatase, 68 nM in assay [4] and 721 nM in [5].

As for `N#Cc1ccc(C2CCCc3cncn32)cc1` (stereo not drawn) [FADROZOLE], the inhibition at 2 µM in assay [6] was less than 5%.

`Oc1ccc2ccc(-c3cccnc3)c(Cl)c2c1`: the half-maximal inhibitory concentration (IC50) in [1] was 26 nM; in [2], 235 nM; at Aromatase, more than 2000 nM; at Cytochrome P450 3A4, 1760 nM; in assay [3], 64 nM. In the assay listed under Homo sapiens, the Ratio IC50 was 9.

Take `COc1ccc2ccc(-c3cncc(O)c3)c(Cl)c2c1`: the half-inhibitory concentration (IC50) in assay [1] was 13 nM; in assay [2], 7100 nM; against Aromatase, more than 2000 nM; at Cytochrome P450 3A4 it was 6720 nM; in assay [3], 11 nM. The Ratio IC50 in the assay listed under Homo sapiens is 546.

`c1cncc(-c2ccc3ccccc3c2)c1`: the 50% inhibitory concentration (IC50) in assay [5] was 3000 nM.

Turning to `COc1cncc(-c2ccc3ccc(O)cc3c2Cl)c1`, the 50% inhibitory concentration (IC50) in assay [1] was 15 nM; in [2] it was 245 nM; on Aromatase, more than 2000 nM; at Cytochrome P450 3A4, 4200 nM; in assay [3], 185 nM. In the assay listed under Homo sapiens, the Ratio IC50 is 16.

As to `COc1ccc2ccc(-c3cncc(F)c3)c(Cl)c2c1`, the IC50 in assay [1] was 38 nM; in assay [2], 1410 nM; against Aromatase, more than 2000 nM; on Cytochrome P450 3A4, more than 10000 nM; in assay [3] it was 454 nM. The Ratio IC50 in the assay listed under Homo sapiens was 37.

As to `Oc1ccc2ccc(-c3cncc(F)c3)c(Cl)c2c1`, the IC50 in assay [1] was 33 nM; in [2] it was 450 nM; on Aromatase it was more than 2000 nM; on Cytochrome P450 3A4, 3580 nM; in assay [3] it was 525 nM. The Ratio IC50 in the assay filed under Homo sapiens is 15.

As to `Oc1ccc2ccc(-c3cccnc3)c(Cl)c2c1F`, the 50% inhibitory concentration (IC50) is 25 nM in assay [1]; 224 nM in assay [2]; more than 2000 nM at Aromatase; more than 10000 nM on Cytochrome P450 3A4; 375 nM in assay [3]. The Ratio IC50 in the assay filed under Homo sapiens was 9.

Take `COc1ccc2ccc(-c3cncc4ccccc34)c(Cl)c2c1`: the half-maximal inhibitory concentration (IC50) in assay [1] is 54 nM; in assay [2], 362 nM; against Aromatase it was more than 2000 nM; on Cytochrome P450 3A4, more than 10000 nM; in [3], 294 nM. Further, in the assay listed under Homo sapiens, the Ratio IC50 was 7.

For `Oc1ccc2ccc(-c3cncnc3)c(Cl)c2c1`, the IC50 in assay [1] is 22 nM; in assay [2], 2430 nM; at Aromatase, more than 2000 nM; at Cytochrome P450 3A4 it was 2150 nM; in [3] it was 1520 nM. The Ratio IC50 in the assay listed under Homo sapiens amounted to 110.

Regarding `COc1cncc(-c2ccc3ccc(OC)cc3c2Cl)c1`, the half-inhibitory concentration (IC50) in assay [1] was 24 nM; in [2] it was 447 nM; at Aromatase it was more than 2000 nM; at Cytochrome P450 3A4, more than 10000 nM; in assay [3] it was 94 nM. The Ratio IC50 in the assay filed under Homo sapiens stood at 19.
